Experimental data: ChEMBL document CHEMBL1123876, “Effect of reductive alkylation of lysine in positions 6 and/or 8 on the histamine-releasing activity of luteinizing hormone-releasing hormone antagonists” (1987)
≈ marks a conversion by molar mass, not a printed value. *1 amine or outer side, *2 acyl side, *3 side chain or, on linkers, in order; H or OH if unused. Where a SMILES comes first, the peptide text is derived from it. [ ]: non-standard residue; d: D form. X1 = O=C([C@@H](CCCCNC1CCCC1)N[*:1])[*:2]; X2 = O=C([C@H](CCCCNC1CCCC1)N[*:1])[*:2]; d2Nal = N[C@H](Cc1ccc2ccccc2c1)C(=O)O

Assays:
Assay type in all cases: functional
Rattus norvegicus [1] = species on record: Rattus norvegicus; test: Antiovulatory activity in rat was expressed as percentage of (8) rats blocked at 3 ug/mL
Summary of the method: (§1)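 Standard antiovulatory assay in Sprague-Dawley rats; analogue given in a 40% propane-1,2-diol/0.9% saline vehicle.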

Rattus norvegicus [2] = species on record: Rattus norvegicus; test: In vitro histamine releasing activity in rat peritoneal cells; settings: read-out: ED50 (the source's name)
Summary of the method: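 Peritoneal cells from male Sprague-Dawley rats exposed in vitro to each analogue in a standard histamine-release assay. ED50 for histamine release is reported in μg/mL as mean ± standard error.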

Rattus norvegicus [3] = species on record: Rattus norvegicus; test: Antiovulatory activity in rat was expressed as percentage of (10) rats blocked at 3 ug/mL; parameters: unit: %; summary of the method: as §1
Rattus norvegicus [4] = species on record: Rattus norvegicus; test: Antiovulatory activity in rat was expressed as percentage of (9) rats blocked at 6 ug/mL; summary of the method: as §1
Rattus norvegicus [5] = species on record: Rattus norvegicus; test: Antiovulatory activity in rat was expressed as percentage of (9) rats blocked at 3 ug/mL; summary of the method: as §1
Rattus norvegicus [6] = species on record: Rattus norvegicus; test: Antiovulatory activity in rat was expressed as percentage of rats blocked at 1 ug/mL (number of rats); summary of the method: as §1

SMILES | Antiovulatory activity (Rattus norvegicus [1]) | EC50 (Rattus norvegicus [2]) | Antiovulatory activity (Rattus norvegicus [3]) | Antiovulatory activity (Rattus norvegicus [4]) | Antiovulatory activity (Rattus norvegicus [5]) | Antiovulatory activity (Rattus norvegicus [6])
CCCC(CCC)NCCCC[C@H](NC(=O)[C@H](Cc1ccccc1)NC(=O)[C@@H](CCCN=C(N)N)NC(=O)[C@H](Cc1ccc(O)cc1)NC(=O)[C@H](CO)NC(=O)[C@@H](Cc1ccccc1)NC(=O)[C@@H](Cc1ccccc1)NC(=O)[C@@H](Cc1ccc2ccccc2c1)NC(C)=O)C(=O)N1CCC[C@H]1C(=O)N[C@H](C)C(=O)O | 0 | 4.6 µg/mL (≈ 3.07 µM) | – | – | – | –
CC(=O)N[C@H](Cc1ccc2ccccc2c1)C(=O)N[C@H](Cc1ccccc1)C(=O)N[C@H](Cc1ccccc1)C(=O)N[C@@H](CO)C(=O)N[C@@H](Cc1ccc(O)cc1)C(=O)N[C@H](CCCN=C(N)N)C(=O)N[C@@H](Cc1ccccc1)C(=O)N[C@@H](CCCCNCc1ccc(C)cc1)C(=O)N1CCC[C@H]1C(=O)N[C@H](C)C(=O)O | – | 33 µg/mL (≈ 21.9 µM) | 10 | – | – | –
CCCCC(CCCC)NCCCC[C@H](NC(=O)[C@H](Cc1ccccc1)NC(=O)[C@@H](CCCCNC(CCCC)CCCC)NC(=O)[C@H](Cc1ccc(O)cc1)NC(=O)[C@H](CO)NC(=O)[C@@H](Cc1ccccc1)NC(=O)[C@@H](Cc1ccccc1)NC(=O)[C@@H](Cc1ccc2ccccc2c1)NC(C)=O)C(=O)N1CCC[C@H]1C(=O)N[C@H](C)C(N)=O | – | > 300 µg/mL | – | 0 | – | –
CC(=O)N[C@H](Cc1ccc2ccccc2c1)C(=O)N[C@H](Cc1ccccc1)C(=O)N[C@H](Cc1ccccc1)C(=O)N[C@@H](CO)C(=O)N[C@@H](Cc1ccc(O)cc1)C(=O)N[C@H](CCCN=C(N)N)C(=O)N[C@@H](Cc1ccccc1)C(=O)N[C@@H](CCCCNCC(C)(C)C)C(=O)N1CCC[C@H]1C(=O)N[C@H](C)C(=O)O | – | 4.68 µg/mL (≈ 3.18 µM) | – | – | 89 | 50
CCCC(CCC)NCCCC[C@H](NC(=O)[C@H](Cc1ccccc1)NC(=O)[C@@H](CCCCNC(CCC)CCC)NC(=O)[C@H](Cc1ccc(O)cc1)NC(=O)[C@H](CO)NC(=O)[C@@H](Cc1ccccc1)NC(=O)[C@@H](Cc1ccccc1)NC(=O)[C@@H](Cc1ccc2ccccc2c1)NC(C)=O)C(=O)N1CCC[C@H]1C(=O)N[C@H](C)C(N)=O | – | 21.9 µg/mL (≈ 14 µM) | 0 | 56 | – | –
CC(=O)N[C@H](Cc1ccc2ccccc2c1)C(=O)N[C@H](Cc1ccccc1)C(=O)N[C@H](Cc1ccccc1)C(=O)N[C@@H](CO)C(=O)N[C@@H](Cc1ccc(O)cc1)C(=O)N[C@H](CCCCNC1CCCC1)C(=O)N[C@@H](Cc1ccccc1)C(=O)N[C@@H](CCCCNC1CCCC1)C(=O)N1CCC[C@H]1C(=O)N[C@H](C)C(N)=O (Ac-[d2Nal][dF][dF]SY[X1]F[X2]P[dA]-NH2) | – | 6.1 µg/mL (≈ 4.04 µM) | 70 | – | – | –
CC(=O)N[C@H](Cc1ccc2ccccc2c1)C(=O)N[C@H](Cc1ccccc1)C(=O)N[C@H](Cc1ccccc1)C(=O)N[C@@H](CO)C(=O)N[C@@H](Cc1ccc(O)cc1)C(=O)N[C@H](CCCN=C(N)N)C(=O)N[C@@H](Cc1ccccc1)C(=O)N[C@@H](CCCCNCc1c(C)cc(C)cc1C)C(=O)N1CCC[C@H]1C(=O)N[C@H](C)C(=O)O | – | 4.73 µg/mL (≈ 3.08 µM) | 10 | – | – | –
CC(=O)N[C@H](Cc1ccc2ccccc2c1)C(=O)N[C@H](Cc1ccccc1)C(=O)N[C@H](Cc1ccccc1)C(=O)N[C@@H](CO)C(=O)N[C@@H](Cc1ccc(O)cc1)C(=O)N[C@H](CCCCNC1CCCCC1)C(=O)N[C@@H](Cc1ccccc1)C(=O)N[C@@H](CCCCNC1CCCCC1)C(=O)N1CCC[C@H]1C(=O)N[C@H](C)C(N)=O | – | 5.86 µg/mL (≈ 3.81 µM) | 38 | – | – | –
CC(=O)N[C@H](Cc1ccc2ccccc2c1)C(=O)N[C@H](Cc1ccccc1)C(=O)N[C@H](Cc1ccccc1)C(=O)N[C@@H](CO)C(=O)N[C@@H](Cc1ccc(O)cc1)C(=O)N[C@H](CCCCNC(C)C)C(=O)N[C@@H](Cc1ccccc1)C(=O)N[C@@H](CCCCNC(C)C)C(=O)N1CCC[C@H]1C(=O)N[C@H](C)C(N)=O | – | 6.48 µg/mL (≈ 4.45 µM) | – | – | 89 | –
